Where a SMILES comes first, the peptide text is derived from it. [ ]: non-standard residue; d: D form. The star is where a group is joined. Phe(4-guanidino) = N=C(N)Nc1ccc(C[C@H](N)C(=O)O)cc1; Phe(4-NH2) = Nc1ccc(C[C@H](N)C(=O)O)cc1; Tryptamide = c1ccc2c(CCN*)c[nH]c2c1; βAla = NCCC(=O)O
What was measured:
Furin = Furin (Homo sapiens, UniProt P09958); test: Inhibition of recombinant human furin expressed in S2 insect cells using pyroGlu-Arg-Thr-Lys-Arg-AMC peptide as substrate after 1 hr by spectrofluorometry
Chain of Furin (P09958 whole entry): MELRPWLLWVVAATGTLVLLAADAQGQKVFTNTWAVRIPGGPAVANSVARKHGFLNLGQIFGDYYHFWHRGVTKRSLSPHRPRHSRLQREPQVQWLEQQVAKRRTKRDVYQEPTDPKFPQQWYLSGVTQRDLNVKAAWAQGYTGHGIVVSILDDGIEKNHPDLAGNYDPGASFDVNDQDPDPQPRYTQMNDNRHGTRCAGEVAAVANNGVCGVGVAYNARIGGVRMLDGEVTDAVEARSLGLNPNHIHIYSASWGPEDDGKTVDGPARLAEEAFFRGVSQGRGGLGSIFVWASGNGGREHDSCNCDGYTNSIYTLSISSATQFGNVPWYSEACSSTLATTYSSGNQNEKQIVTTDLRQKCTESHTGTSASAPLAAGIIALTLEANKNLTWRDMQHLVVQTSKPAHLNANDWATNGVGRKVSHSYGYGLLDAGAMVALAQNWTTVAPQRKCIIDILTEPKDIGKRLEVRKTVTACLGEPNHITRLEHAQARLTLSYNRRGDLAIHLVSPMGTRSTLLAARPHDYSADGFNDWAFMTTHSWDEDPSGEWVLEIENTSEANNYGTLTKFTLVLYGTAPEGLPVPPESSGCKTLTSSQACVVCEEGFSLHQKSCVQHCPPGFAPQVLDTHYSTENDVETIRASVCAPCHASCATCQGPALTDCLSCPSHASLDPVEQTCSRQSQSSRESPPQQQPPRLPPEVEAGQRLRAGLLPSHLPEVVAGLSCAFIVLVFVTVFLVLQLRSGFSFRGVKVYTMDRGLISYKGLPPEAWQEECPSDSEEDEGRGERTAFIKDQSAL
In short: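 Furin was human recombinant from S2 insect cells, purified. Buffer 100 mM HEPES pH 7.5, 1 mM CaCl2, 1 mM β-mercaptoethanol, 1.8 g/L BSA. Substrate 100 µM per well, inhibitors 0–10 µM, 2 units enzyme. Real-time fluorescence (ex 370/em 460 nm) over 1 h. Ki by Cheng–Prusoff; duplicate or triplicate.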

[1] = biological target: T1, Proprotein convertase subtilisin/kexin type 6 (Homo sapiens, UniProt P29122); test: Inhibition of recombinant human PACE4 expressed in S2 insect cells using pyroGlu-Arg-Thr-Lys-Arg-AMC peptide as substrate after 1 hr by spectrofluorometry
T1 sequence (P29122 whole entry): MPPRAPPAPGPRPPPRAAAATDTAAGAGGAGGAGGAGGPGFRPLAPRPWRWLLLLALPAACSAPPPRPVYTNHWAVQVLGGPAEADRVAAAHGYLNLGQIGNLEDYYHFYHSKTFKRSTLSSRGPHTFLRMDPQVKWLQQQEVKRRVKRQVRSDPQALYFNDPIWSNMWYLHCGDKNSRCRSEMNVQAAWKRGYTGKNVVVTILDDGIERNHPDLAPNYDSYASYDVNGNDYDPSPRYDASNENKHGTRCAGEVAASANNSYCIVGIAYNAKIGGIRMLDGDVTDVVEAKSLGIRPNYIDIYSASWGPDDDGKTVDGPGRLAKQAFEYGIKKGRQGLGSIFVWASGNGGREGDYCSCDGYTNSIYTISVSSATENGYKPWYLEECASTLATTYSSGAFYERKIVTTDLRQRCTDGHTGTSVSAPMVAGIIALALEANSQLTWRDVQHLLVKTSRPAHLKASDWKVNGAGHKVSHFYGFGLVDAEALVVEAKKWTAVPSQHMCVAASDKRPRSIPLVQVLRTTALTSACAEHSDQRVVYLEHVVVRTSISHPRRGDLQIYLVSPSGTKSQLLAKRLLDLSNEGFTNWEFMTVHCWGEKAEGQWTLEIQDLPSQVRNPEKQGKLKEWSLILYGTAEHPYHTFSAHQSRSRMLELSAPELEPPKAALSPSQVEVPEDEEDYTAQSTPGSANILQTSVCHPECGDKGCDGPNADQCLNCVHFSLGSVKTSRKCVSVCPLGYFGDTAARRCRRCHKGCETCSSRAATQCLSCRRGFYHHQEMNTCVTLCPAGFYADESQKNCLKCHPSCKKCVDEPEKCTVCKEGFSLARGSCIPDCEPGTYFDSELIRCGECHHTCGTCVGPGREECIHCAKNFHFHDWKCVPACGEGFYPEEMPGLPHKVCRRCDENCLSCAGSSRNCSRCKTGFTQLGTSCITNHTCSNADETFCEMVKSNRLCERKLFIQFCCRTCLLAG
In short: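 Human recombinant PACE4 made in S2 insect cells and purified. Assay buffer 20 mM Bis-Tris pH 6.5, 1 mM CaCl2, 1.8 g/L BSA. Substrate 100 µM per well, inhibitors 0–10 µM, 2 units enzyme. Fluorescence (ex 370/em 460 nm) followed in real time for 1 h. Ki from IC50 by Cheng–Prusoff; duplicate or triplicate.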

Homo sapiens = species: Homo sapiens; test: Selectivity ratio of Ki for recombinant human furin to Ki for recombinant human PACE4
In short: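 Ki values came from human recombinant enzymes expressed in S2 insect cells. Furin was assayed in 100 mM HEPES pH 7.5, 1 mM CaCl2, 1 mM β-mercaptoethanol and 1.8 g/L BSA. PACE4 was assayed in 20 mM Bis-Tris pH 6.5, 1 mM CaCl2 and 1.8 g/L BSA. Substrate was pERTKR-AMC at 100 µM, with inhibitor at 0–10 µM. Fluorescence (ex 370/em 460 nm) was read for 1 h, and Ki derived by Cheng-Prusoff.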

DU-145 [2] = test: Antiproliferative activity against human DU145 cells after 72 hrs by MTT assay; format: functional, cell-based; settings: DU-145, 72 h
In short: (§1)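 MTT assay run 72 h. Seeding was ~1500 cells/well for DU145 and ~2500 cells/well for LNCaP, in RPMI 1640 with 5% FBS (DU145) or 10% FBS (LNCaP). Medium was changed after 24 h, then inhibitor added at 1–300 µM or 1–150 µM. MTT was added at 1 g/L final for 4 h and formazan dissolved in 2-propanol/HCl. Readings were relative to vehicle (water, 0.1% DMSO). IC50 was from at least two independent experiments.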

LNCaP [3] = test: Antiproliferative activity against human LNCAP cells after 72 hrs by MTT assay; format: functional, cell-based; in short: as §1
[4] = Drug uptake in human DU145 cells at 1 uM after 1 hr using FITC labelled compound by flow cytometric analysis relative to FITC-[betaAla]-LLLLRVKR-NH2 peptide; format: ADME, cell-based; settings: du-145, 1 h
In short: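 DU145 cells were plated at 200000 per dish and grown 48 h at 37 °C. They were exposed to 1 µM N-terminally FITC-labelled peptide for 1 h at 37 °C, then trypsinized, washed and resuspended in PBS. PI at 10 µg/mL was added to gate out dead cells. Parallel tubes were quenched with 0.04% trypan blue to remove membrane-bound signal. Flow cytometry counted at least 10000 events.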

DU-145 [5] = test: Antiproliferative activity against human DU145 cells up to 300 uM after 72 hrs by MTT assay relative to control; format: functional; in short: as §1
LNCaP [6] = test: Antiproliferative activity against human LNCAP cells up to 300 uM after 72 hrs by MTT assay relative to control; format: functional; in short: as §1
DU-145 [7] = test: Cytotoxicity against human DU145 cells assessed as effect on live cells up to 100 uM after 1.5 hrs by propidium iodide-staining based FACS analysis; format: cell-based; settings: du-145, 1.5 h
In short: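 DU145 cells (200 000 per well) exposed to peptides in serum-free medium for 1.5 h at 1, 10, 50 and 100 µM, or 1, 10, 15, 20, 30, 50, 100 µM for the dose-response set. Cells trypsinized, washed, resuspended in PBS, PI added (final 10 µg/mL), fluorescence read by flow cytometry; IC50(PI) from the dose-response curve; at least two independent experiments.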

Compound	Ki (Furin) [µM]	Ki [1] [µM]	Ratio Ki (Homo sapiens)	IC50 (DU-145 [2]) [µM]	IC50 (LNCaP [3]) [µM]	fold change (FC) [4]	Drug uptake [4]	Activity (DU-145 [5]) [%]	Activity (LNCaP [6]) [%]	Activity (DU-145 [7])
CC(=O)N[C@H](CC(C)C)C(=O)N[C@@H](CC(C)C)C(=O)N[C@@H](CC(C)C)C(=O)N[C@@H](CC(C)C)C(=O)N[C@@H](CCCNC(=N)N)C(=O)N[C@H](C(=O)N[C@@H](CCCCN)C(=O)N[C@@H](CCCNC(=N)N)C(=O)NCCc1ccc(C(=N)N)cc1)C(C)C	0.7	0.068	10	41	67	–	–	–	–	–
CC(=O)N[C@@H](CC(C)C)C(=O)N[C@@H](CC(C)C)C(=O)N[C@@H](CC(C)C)C(=O)N[C@@H](CC(C)C)C(=O)N[C@@H](CCCNC(=N)N)C(=O)N[C@H](C(=O)N[C@@H](CCCCN)C(=O)N[C@@H](CCCNC(=N)N)C(=O)N[C@@H](Cc1ccc(N)cc1)C(N)=O)C(C)C (Ac-LLLLRVKR[Phe(4-NH2)]-NH2)	0.13	0.032	4	139	170	–	–	–	–	–
CC(=O)N[C@@H](CC(C)C)C(=O)N[C@@H](CC(C)C)C(=O)N[C@@H](CC(C)C)C(=O)N[C@@H](CC(C)C)C(=O)N[C@@H](CCCNC(=N)N)C(=O)N[C@H](C(=O)N[C@@H](CCCCN)C(=O)N[C@@H](CCCNC(=N)N)C(=O)N[C@@H](Cc1ccc(NC(=N)N)cc1)C(N)=O)C(C)C (Ac-LLLLRVKR[Phe(4-guanidino)]-NH2)	0.14	0.011	13	83	92	–	–	–	–	–
CC(C)C[C@H](NC(=O)CCN)C(=O)N[C@@H](CC(C)C)C(=O)N[C@@H](CC(C)C)C(=O)N[C@@H](CC(C)C)C(=O)N[C@@H](CCCNC(=N)N)C(=O)N[C@H](C(=O)N[C@@H](CCCCN)C(=O)N[C@@H](CCCNC(=N)N)C(=O)NCCc1c[nH]c2ccccc12)C(C)C (H-[βAla]LLLLRVKR-Tryptamide)	–	–	–	–	–	3.5	–	–	–	–
CC(C)C[C@H](NC(=O)CCN)C(=O)N[C@@H](CC(C)C)C(=O)N[C@@H](CC(C)C)C(=O)N[C@@H](CC(C)C)C(=O)N[C@@H](CCCNC(=N)N)C(=O)N[C@H](C(=O)N[C@@H](CCCCN)C(=O)N[C@@H](CCCNC(=N)N)C(=O)N[C@@H](CCCCN)C(N)=O)C(C)C (H-[βAla]LLLLRVKRK-NH2)	–	–	–	–	–	–	Active	–	–	–
CC(C)C[C@H](NC(=O)CCN)C(=O)N[C@@H](CC(C)C)C(=O)N[C@@H](CC(C)C)C(=O)N[C@@H](CC(C)C)C(=O)N[C@@H](CCCNC(=N)N)C(=O)N[C@H](C(=O)N[C@@H](CCCCN)C(=O)N[C@@H](CCCNC(=N)N)C(=O)N[C@@H](CCCNC(=N)N)C(N)=O)C(C)C (H-[βAla]LLLLRVKRR-NH2)	–	–	–	–	–	–	Active	–	–	–
CC(C)C[C@H](NC(=O)CCN)C(=O)N[C@@H](CC(C)C)C(=O)N[C@@H](CC(C)C)C(=O)N[C@@H](CC(C)C)C(=O)N[C@@H](CCCNC(=N)N)C(=O)N[C@H](C(=O)N[C@@H](CCCCN)C(=O)N[C@@H](CCCNC(=N)N)C(=O)N[C@@H](Cc1c[nH]c2ccccc12)C(N)=O)C(C)C (H-[βAla]LLLLRVKRW-NH2)	–	–	–	–	–	2	–	–	–	–
Ac-LLLLRVKR-NH2	–	–	20	–	–	–	–	–	–	–
Ac-LLLLRVKRA-NH2	0.21	0.037	6	160	–	–	–	–	–	–
Ac-LLLLRVKRD-NH2	0.074	0.03	2	230	–	–	–	–	–	–
Ac-LLLLRVKRE-NH2	0.26	0.058	4	–	–	–	–	<50	–	–
Ac-LLLLRVKRF-NH2	0.074	0.02	4	70	170	–	–	–	–	–
Ac-LLLLRVKRG-NH2	0.5	0.044	11	–	–	–	–	<50	–	–
Ac-LLLLRVKRH-NH2	0.14	0.033	4	–	–	–	–	<50	–	–
Ac-LLLLRVKRI-NH2	0.29	0.064	5	72	–	–	–	–	<50	–
Ac-LLLLRVKRK-NH2	2.6	0.15	17	130	–	–	–	–	–	Non-Toxic
Ac-LLLLRVKRL-NH2	0.99	0.17	6	90	–	–	–	–	–	–
Ac-LLLLRVKRM-NH2	0.17	0.032	5	130	–	–	–	–	–	–
Ac-LLLLRVKRN-NH2	0.13	0.028	5	–	–	–	–	<50	–	–
Ac-LLLLRVKRP-NH2	0.99	0.25	4	210	–	–	–	–	–	–
Ac-LLLLRVKRQ-NH2	0.19	0.043	5	210	–	–	–	–	–	–
Ac-LLLLRVKRS-NH2	0.33	0.064	5	240	–	–	–	–	–	–
Ac-LLLLRVKRT-NH2	0.1	0.022	5	170	–	–	–	–	–	–
Ac-LLLLRVKRV-NH2	0.2	0.038	5	170	–	–	–	–	–	–
Ac-LLLLRVKRY-NH2	0.064	0.029	2	100	–	–	–	–	–	–
